Measurements from different studies.

Cc1ncc(C)n2nc(/C=C/c3nc(N4CCCC4)cc(N4CCOCC4)n3)nc12  Cmax (male beagle dog, plasma; oral, 0.3 mg/kg): 78 nM
NC(=O)[C@@H]1CC(F)(F)CN1C(=O)c1ccc(N2CC(F)(F)C2)c(OCC2CC2)n1  clearance (C57BL/6 mouse, plasma; intravenous): 28.5 mL/min/kg
N=c1c2c(-c3ccccc3)c(-c3ccccc3)n(Cc3ccccc3)c2ncn1[C@H]1CC[C@H](O)CC1  Cmax (male beagle dog, plasma; oral, 1 mg/kg, single dose): 81.5 ng/mL
CN[C@H](CC(C)C)C(=O)N[C@H]1C(=O)N[C@@H](CC(N)=O)C(=O)N[C@H]2C(=O)NC3C(=O)N[C@H](C(=O)N[C@H](C(=O)NCCC[N+](C)(C)C)c4cc(O)cc(O)c4-c4cc3ccc4O)[C@H](O)c3ccc(c(Cl)c3)Oc3cc2cc(c3OC2OC(CO)C(O)[C@H](O)[C@@H]2O[C@H]2CC(C)(NCc3ccc(-c4ccc(Cl)cc4)cc3)[C@H](O)[C@H](C)O2)Oc2ccc(cc2Cl)[C@H]1O (some centres unmarked)  clearance (mouse, plasma; intravenous, 50 mg/kg): 2 mL/min/kg
CCC[C@@](N)(CO)CCc1ccc(OCCCCCC(C)C)cc1  Cmax (dog, plasma; oral, 20 mg/kg, fed): 995 nM
C[C@]12CC[C@H](n3ccnc3)CC1=CC[C@@H]1[C@@H]2CC[C@]2(C)C(n3cnc4ccccc43)=CC[C@@H]12.Cl.Cl  C0 (male CD-1 mouse, plasma; intravenous, 1 mg/kg): 603 ng/mL
CCN(CC)CCCC[C@H](NC(=O)[C@H](CC(C)C)NC(=O)[C@H](C)NC(=O)[C@H](Cc1ccccc1)NC(=O)c1ccc(C(C)(C)C)cc1)C(=O)N[C@@H](CO)C(=O)OC  clearance (male Swiss mouse, blood; intravenous, 3 mg/kg): 26.5 mL/min/kg
C[C@]12CC[C@H](O)CC1=CC[C@@H]1[C@@H]2CC[C@]2(C)C(n3cnc4ccccc43)=CC[C@@H]12.Cl  C0 (mouse, plasma; intravenous, 1 mg/kg): 98.3 ng/mL
Cc1nonc1Cn1nnc2c(N3CC[C@H](O)C3)nc(C(C)(C)C)nc21  clearance (C57BL/6 mouse, plasma; intravenous): 29.9 mL/min/kg
O=C(Nc1cccnn1)N1CCN([C@@H]2CCOc3cc(C(F)(F)F)ccc32)CC1  Tmax (male Sprague-Dawley rat, plasma; oral, 0.3 mg/kg): 49.8 min
Cl.Cl.O=C(CCN1CCCCC1)c1ccc(-c2ccc(C(=O)CCN3CCCCC3)cc2)cc1  Tmax (Sprague-Dawley rat, plasma; oral, 100 mg/kg): 45 min
